Source: PubChem (several laboratories)
NALP3 yeast inh – NALP3 inflammasome inhibitors in reconstituted yeast, primary screen, luminescence, uHTS. inhibition, % at 10 µM. Yeast reconstituted NLRP3/ASC/caspase-1, beta-gal luminescence, 24 h. 0.39% of 330,000 active;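 active = inhibition of 50% or more; inactive = inhibition below 50%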;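 note: plate controls were induced DMSO wells for no effect and uninduced yeast grown without galactose for full effect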
Calb FLC – C. albicans growth inhibition with fluconazole, primary screen, CaCi-2 strain, Alamar Blue fluorescence | C. albicans CaCi-2 + fluconazole, 48 h | growth inhibition, % (test concentration not listed) | 0.57% of 300,000 active;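 active = growth inhibition above about 58% in most replicates, limit read from the data, passing the limit was not always enough; inconclusive = exactly half the replicates above a set limit; inactive = most replicates below a set limit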;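 note: all wells also contain fluconazole at 8 µg/ml as a sub-toxic cotreatment; 0% = median of DMSO wells and 100% = median of geldanamycin control wells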
T cruzi inh – inhibitors of intracellular T. cruzi growth, primary screen, luminescence, NIH3T3 host cells; T. cruzi beta-gal in NIH3T3, 90 h; inhibition, % (no concentration beside the values); 1.4% of 300,000 active;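 active = mean inhibition across valid replicates above about 55%, limit read from the data; inconclusive = mean below that limit but half or more replicates reach it; inactive = mean below it, under half of replicates reach it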;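 note: signal also drops with host cell toxicity which is not excluded here; 0% = plate median of DMSO wells and 100% = zero luminescence signal; higher percent means less beta-gal luminescence so fewer parasites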
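System: NIH/3T3 fibroblasts plus reporter T. cruzi. Medium: DMEM plus 2% FBS. Probe or stimulus: 5000 reporter trypomastigotes per well. Compound: single 50 nL compound addition per well in DMSO. Incubation: co-culture of at least 90 h after 3 h attachment. Detection: GalScreen β-gal luminescence, detergent lysis, 60 min. Evaluation: parasite load inhibition, %.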
Beta apoptosis – inhibitors of cytokine-induced beta cell apoptosis, primary screen, luminescence; INS-1E cytokine-induced death, ATP luminescence, 48 h; percent of positive-control rescue, neutral wells zero; AID 435005, 2010; 0.8% of 300,000 active; protection from apoptosis, % (concentration not given with the values);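 active = Every replicate reaches about 75%, or at least half do and their mean reaches it too, limit read from the data; inconclusive = At least half of replicates reach the limit but their mean does not; inactive = Under half of replicates reach the limit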;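 note: 0% = cytokine-treated negative control wells and 100% = positive control rescue; higher means more ATP so stronger rescue from cytokine killing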
CSC inhib – cancer stem cell viability inhibitors, primary screen, luminescence; cancer stem cell-like cells viability; inhibition, % at 7.5 µM; 1.1% of 300,000 active; in the data active = inhibition above about 75%; inconclusive = no clear call, values can overlap the other calls; tested in HMLE shEcad cells
Mdm2-MdmX inh – inhibitors of human Mdm2-MdmX association, primary screen, cell-based, luminescence, split luciferase, SaOS-2, uHTS. Protein Mdm4 (Homo sapiens) + E3 ubiquitin-protein ligase Mdm2 (Homo sapiens), …. SaOS-2 split-luciferase Mdm2/MdmX complementation. inhibition, % at 8 µM. 3% of 330,000 active. AID 485346, 2010;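 active = inhibition of at least 50% at 8 µM in the primary screen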
Target sequence (O15151 whole entry, looked up): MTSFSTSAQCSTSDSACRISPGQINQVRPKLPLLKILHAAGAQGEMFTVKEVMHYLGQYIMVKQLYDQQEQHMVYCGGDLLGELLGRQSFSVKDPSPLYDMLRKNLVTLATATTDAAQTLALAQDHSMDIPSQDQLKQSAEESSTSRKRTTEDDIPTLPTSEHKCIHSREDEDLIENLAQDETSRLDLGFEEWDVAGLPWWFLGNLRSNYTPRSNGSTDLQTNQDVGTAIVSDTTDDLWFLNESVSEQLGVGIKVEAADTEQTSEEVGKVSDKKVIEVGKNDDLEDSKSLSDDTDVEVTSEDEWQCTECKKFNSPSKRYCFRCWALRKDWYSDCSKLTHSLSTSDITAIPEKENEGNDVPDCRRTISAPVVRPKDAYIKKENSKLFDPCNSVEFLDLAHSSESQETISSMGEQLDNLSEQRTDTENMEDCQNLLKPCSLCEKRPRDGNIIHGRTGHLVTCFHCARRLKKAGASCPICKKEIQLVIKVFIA
Target sequence (Q00987 whole entry, looked up): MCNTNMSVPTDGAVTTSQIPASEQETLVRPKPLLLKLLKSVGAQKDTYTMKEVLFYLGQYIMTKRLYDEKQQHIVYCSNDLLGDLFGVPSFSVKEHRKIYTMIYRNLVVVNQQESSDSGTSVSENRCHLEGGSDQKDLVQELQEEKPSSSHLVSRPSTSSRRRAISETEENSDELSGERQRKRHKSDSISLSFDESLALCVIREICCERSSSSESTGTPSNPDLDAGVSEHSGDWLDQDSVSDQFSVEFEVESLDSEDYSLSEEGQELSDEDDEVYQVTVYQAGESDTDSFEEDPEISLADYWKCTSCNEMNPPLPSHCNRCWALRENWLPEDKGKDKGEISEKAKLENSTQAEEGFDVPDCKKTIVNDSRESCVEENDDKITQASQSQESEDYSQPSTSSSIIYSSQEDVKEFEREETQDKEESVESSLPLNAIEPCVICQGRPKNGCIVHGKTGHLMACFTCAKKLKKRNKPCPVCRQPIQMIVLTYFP
Mdm2 MdmX conf – Mdm2-MdmX complex disruptors, retested hits, confirmation, luminescence, single concentration; shares compounds with Mdm2-MdmX inh; Mdm2-MdmX binding, luminescent assay; inhibition, % at 8 µM; 55% of 10,000 active; AID 489028, 2010; in the data active = inhibition above about 40%
Full FLuc ctr – full-length luciferase signal inhibition, confirmation, counter-screen for Mdm2/MdmX interaction inhibitor project, cell-based, single concentration, SaOS-2; shares compounds with Mdm2-MdmX inh; SaOS-2 full-length luciferase counterscreen, luminescence; inhibition, % at 8 µM; 77% of 6,200 active;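 active = mean inhibition at 8 µM reaching about 37%, which flags the compound as non-specific, limit read from the data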;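 note: p53-null SaOS-2 cells with luciferase driven by a doxycycline-inducible promoter; compound on cells about two nights before reading with doxycycline added after day one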
* hit, by the source's call; ? = inconclusive; . = not tested or not shown. This is a sample that favours compounds with a hit; in the whole collection about 5.3% have one here.

SMILES	NALP3 yeast inh	Calb FLC	T cruzi inh	Beta apoptosis	CSC inhib	Mdm2-MdmX inh	Mdm2 MdmX conf	Full FLuc ctr
Nc1ccc(NC(=O)c2ccccc2)c2c1C(=O)c1ccccc1C2=O	15.9	19.9	-6.0	8.8	10.9	51.6*	52.5*	71.7*
COc1ccc(-c2sc3ccc(OC)cc3c2-c2ccc(OC)nc2)cc1	6.8	.	.	3.9	44.7	4.1	.	.
CCC(=O)N1CCc2cc(S(=O)(=O)N3CCN(c4ccccc4)CC3)ccc21	10.8	0.3	-11.4	-7.9	1.0	54.9*	-18.0	.
CCCCCCN(C(=O)CCCCCN1C(=O)NC(c2ccc(C(C)(C)C)cc2)C(C(=O)OCc2ccccc2)=C1C)C(C(=O)NCCCC)c1ccc(OCC(=O)OC)c(C(=O)OC)c1 (centres undefined)	22.3	2.5	22.5	.	.	77.0*	4.8	.
CC1CCc2nc(N)c(C#N)c(-c3cccnc3)c2C1 (centres undefined)	8.3	-10.9	-24.0	-17.2	12.9	84.3*	78.5*	20.8
Cc1cc(C)cc(OC(=O)CS(=O)c2ccc(C(F)(F)F)cc2[N+](=O)[O-])c1 (centres undefined)	20.7	3.0	-13.3	-25.6	39.1	50.2*	40.3*	55.0*
CCOC(=O)CC(=O)CSc1nc2c(c(-c3cccs3)c1C#N)CCC2	14.4	1.7	-0.1	-7.5	-9.0	7.1	.	.
C=CCn1c(SCC(=O)Nc2nnc(CC)s2)nnc1-c1ccncc1	17.3	-1.7	-2.8	3.1	-2.4	-4.3	.	.
Nc1nc(NCCOCCO)nc(Nc2cccc(F)c2)c1[N+](=O)[O-]	17.2	4.4	-21.0	13.0	-1.5	10.7	.	.
CCc1ccccc1NC(=S)N(Cc1cccnc1)Cc1ccco1	7.7	-0.9	?	-10.3	-2.0	-19.3	.	.
COCCCNC(=O)c1ccc(Cn2c(=O)c3ccccc3n(Cc3ccccc3C#N)c2=O)cc1	9.3	-28.0	7.3	-0.1	.	53.2*	19.2	.
C=CCSc1nnc(-c2ccccc2NC(C)=O)c(=O)[nH]1	6.5	-0.1	-4.9	1.6	-1.6	-20.1	.	.
O=C(NC1CCCCC1)c1sc(=S)n2c1[nH]c(=O)c1ccccc12	-23.3	-8.6	-17.3	2.3	54.8	70.5*	21.2	.
Cc1cc2cc(C#N)c(SCC(=O)Nc3nonc3C)nc2cc1C	4.2	38.1	9.7	1.2	.	68.9*	29.4	.
CN(C)S(=O)(=O)c1cccc(NC(=O)c2cc(-c3cccs3)nn2-c2cccc(Cl)c2)c1	13.0	26.5	35.4	13.7	34.0	50.5*	57.5*	64.8*
COC(=O)C1=C(N)Oc2cc(N(C)C)ccc2C1c1ccccc1OC (centres undefined)	3.2	5.6	2.0	.	41.4	60.8*	40.2*	42.5*
CN(CCC#N)C(=O)COC(=O)c1ccccc1C(=O)c1ccc(Cl)c([N+](=O)[O-])c1	.	-6.6	-53.9	-5.3	43.7	.	.	.
CCOC(=O)c1c(NC(=O)C(=O)N/N=C/c2ccc(O)c(OC)c2)sc2c1CCCCC2	3.7	0.8	-9.8	-0.3	45.8	20.9	.	.
COc1ccc(C(=O)OCC(=O)Nc2ccc([N+](=O)[O-])cc2OC)c(O)c1	6.3	-12.9	3.1	9.0	2.6	83.9*	8.3	.
Cc1ccc(NC(=S)N2CCN(S(=O)(=O)c3ccccc3)CC2)cc1	10.7	0.1	.	1.7	-2.0	11.3	.	.
CCOC(=O)C1Nc2ccc(C(F)(F)F)cc2C2c3ccccc3CC12 (centres undefined)	46.0	6.1	42.6	-2.3	20.2	97.0*	70.2*	43.2*
CCCC(NCC(O)COc1ccc(-c2ccccc2)cc1)c1ccccc1 (centres undefined)	26.0	-47.6	65.6*	-3.3	.	100.3*	56.5*	60.4*
Cc1ccc(Cl)cc1NC(=O)c1cc2ccccc2cc1O	26.0	3.2	15.9	103.8*	27.8	92.7*	96.5*	51.7*
Cc1ccc(/C=C/C(O)=C2/C(=O)N(C)C3(C)CC2c2ccccc2O3)cc1 (centres undefined)	-1.5	11.5	34.3	-3.6	52.0	83.3*	42.2*	30.1
COc1ccccc1OCCCCCc1c(C)n[nH]c1C	11.2	9.1	-1.8	5.6	-6.9	-28.9	.	.
SMILES	NALP3 yeast inh	Calb FLC	T cruzi inh	Beta apoptosis	CSC inhib	Mdm2-MdmX inh	Mdm2 MdmX conf	Full FLuc ctr
Cn1c(N)c(C(=O)COC(=O)c2ccccc2C(=O)c2ccc(Cl)c([N+](=O)[O-])c2)c(=O)n(C)c1=O	9.5	.	.	-8.8	?	99.1*	61.6*	26.2
COc1cc(C(=O)/C=C/c2cccnc2)c([N+](=O)[O-])cc1OC	16.8	11.5	-14.9	-5.6	10.8	54.6*	19.8	.
O=C(NCc1ccccn1)c1cc(-c2ccc(-c3ccccc3)cc2)nc2ccccc12	24.1	9.1	-34.6	-3.5	49.7	83.6*	60.6*	54.0*
COC(=O)C1=C(C(=O)OC)[C@@H]2N(Cc3ccccc3)c3ccccc3[C@@]23C[C@@H](C(=O)OC)N(C(C)=O)C3=N1	-3.9	0.9	-14.6	-2.5	7.0	-12.3	.	.
O=C(Nc1ccc(OC(=O)c2ccccc2)c(-c2nc3ccccc3s2)c1)c1ccccc1	6.0	-18.1	-10.8	2.1	-5.7	67.9*	31.7	.
CCN1CCN(C(=O)Cn2cnc3sc(C)c(S(=O)(=O)N4CCN(c5ncccn5)CC4)c3c2=O)CC1	10.5	-16.7	-5.2	.	-6.4	15.5	.	.
CC(C)Cn1c(N)c(C(=O)COC(=O)c2cc(C(F)(F)F)nc3c(C(F)(F)F)cccc23)c(=O)n(C)c1=O	-3.5	3.3	-8.1	-4.6	-1.6	88.0*	5.2	.
CCc1noc(C)c1C(=O)N1CCN(S(=O)(=O)c2ccc(C)cc2C)CC1	13.9	17.0	-14.2	-1.1	-0.3	16.6	.	.
COCCCNC(=O)/C(C#N)=C1\N=C(NC(=O)c2cccs2)c2ccccc21	5.3	45.2	.	1.2	1.8	-3.1	.	.
Cc1ccc(NC(=O)CSc2nsc(SCC(=O)Nc3ccc(C)cc3C)c2C#N)c(C)c1	11.9	-9.3	25.7	8.9	-3.0	83.0*	22.9	.
COc1ccc(-c2nsc3c(N4CCCCC4C)ncnc23)cc1 (centres undefined)	16.9	13.9	18.1	1.6	46.0	83.6*	90.7*	24.8
O=C(N[C@H]1C/C=C\C[C@H](CC(=O)N(CCO)Cc2ccccc2)C(=O)N[C@@H](c2ccccc2)COC1=O)OCC1c2ccccc2-c2ccccc21	5.8	.	.	.	.	8.6	.	.
CC(C)(C)OC(=O)C[C@@H]1C/C=C\C[C@@H](CC(=O)N(CCO)Cc2ccccc2)C(=O)NC[C@@H](c2ccccc2)OC1=O	-4.6	.	.	2.4	.	0.0	.	.
CCOC(=O)c1c(NC(=O)c2cc(-c3ccc(O)cc3)on2)sc(C(C)=O)c1C	-0.6	2.7	-1.9	27.5	-6.5	69.8*	5.0	.
CCCCNC(=S)N(C)/N=C/c1ccc(F)cc1	-25.7	-5.1	-4.2	-2.9	11.3	-5.2	.	.
CCCCN(C)C(=O)c1cccc(OC2CCN(CC(C)(C)C)CC2)c1	5.5	-9.9	8.4	-6.2	21.7	-17.4	.	.
